# Assay results gathered from unrelated publications.
# Lines come from different studies, so protocols differ.
# Target: Ephrin type-A receptor 7 (EPHA7, Homo sapiens, UniProt Q15375)
Compound,observed,method,concentration,remaining binding [%]
CNC(=O)[C@@H]1CC[C@@H](n2c(-c3ccc4cnccc4c3)nc3ccc(C(=O)NCc4cccc(C(N)=O)c4)cc32)C1,binding,competition with immobilised ligand,1 µM,100
N[C@H]1CCN(c2nccc(-c3cnn4ncccc34)n2)C1,binding,,1 µM,100
CN(C)C(=O)Cn1cc(-c2nc([C@@](C)(c3ccc(-c4cnc(N)nc4)cc3)C3CC3)no2)cn1,cell-free assay,competition with immobilised ligand,1 µM,98
C=CC(=O)N1CCC(C(=O)NCC(=O)N2CCN(c3nc(-c4cnc(N)nc4C(F)F)nc(N4CCOCC4)n3)CC2)CC1,binding,competition with immobilised ligand,1 µM,100
C[C@@H](c1ccc(-n2cnc3c(N)ncnc32)cc1)N1CCc2nn(C)c(Cc3ccccc3)c2C1=O,binding,competition with immobilised ligand,0.1 µM,69
CC1CCCN1c1nccc(-c2cnn3ncccc23)n1 (stereo not drawn),binding,,1 µM,99
CS(=O)(=O)N1CCCC(NC(=O)[C@H](CCC2CCCCC2)NC(=O)c2ccc(CNc3ncnc4c3nnn4-c3ccccc3)cc2)C1 (stereo partly drawn),cell-free assay,competition with immobilised ligand,0.1 µM,98
O=C(c1ccc(Nc2ncc(Cl)c(-c3cc4ccccc4s3)n2)cc1)N1CCC(N2CCCC2)CC1,binding,competition with immobilised ligand,1 µM,49
CN(C)C(=O)Cn1cc(-c2nc(C3(c4ccc(-c5cnc(N)nc5)cc4)CC3)no2)cn1,cell-free assay,competition with immobilised ligand,1 µM,92
c1cncc(-c2cccc(Nc3nccc(NC4CCCCC4)n3)c2)c1,binding,competition with immobilised ligand,10 µM,100
O=C(Nc1c[nH]nc1C(=O)NC1CCNCC1)c1cc(F)cc(F)c1,binding,competition with immobilised ligand,1 µM,100
C[C@@H]1CN(c2cc(-c3nn(C)c4ccc(OC5(C)CC5)cc34)ncn2)C[C@H](C)O1,cell-free assay,competition with immobilised ligand,1 µM,99
c1cnn2ncc(-c3ccnc(N4CCC45COC5)n3)c2c1,binding,,1 µM,93
O=C(Nc1cccnn1)N1CCC(=Cc2cccc(Oc3ccc(C(F)(F)F)cn3)c2)CC1,cell-free assay,competition with immobilised ligand,1 µM,95
O=C(c1ccc(Nc2nccc(-c3cc4ccccc4s3)n2)cc1)N1CCC(N2CCCC2)CC1,binding,competition with immobilised ligand,1 µM,100
COc1ccnn2ncc(-c3ccnc(N(C)C)n3)c12,binding,,1 µM,93
COc1ncc2cc3ccccc3nc2c1C#N,cell-free assay,competition with immobilised ligand,5 µM,95
CN(C)c1ncc(F)c(-c2cnn3ncccc23)n1,binding,,1 µM,100
O=C(NCCCN1CCOCC1)c1ccc(Nc2ncc(Cl)c(-c3ccc(Cl)s3)n2)cc1,binding,competition with immobilised ligand,1 µM,60
Cc1cc(-n2nc(Cc3cc(F)cc(C(F)(F)F)c3)nc2C)ccc1C(N)=O,cell-free assay,competition with immobilised ligand,1 µM,98
CN(c1nccc(-c2cnn3ncccc23)n1)C1CC1,binding,,1 µM,100
